Values after ≈ are worked out from the molar mass of the structure shown.
Experiments:
[1] = target: T1, UDP-N-acetylenolpyruvoylglucosamine reductase (Staphylococcus aureus, UniProt P61431); assay: Inhibitory concentration against MurB enzyme in Staphylococcus aureus
T1 sequence (P61431 whole entry): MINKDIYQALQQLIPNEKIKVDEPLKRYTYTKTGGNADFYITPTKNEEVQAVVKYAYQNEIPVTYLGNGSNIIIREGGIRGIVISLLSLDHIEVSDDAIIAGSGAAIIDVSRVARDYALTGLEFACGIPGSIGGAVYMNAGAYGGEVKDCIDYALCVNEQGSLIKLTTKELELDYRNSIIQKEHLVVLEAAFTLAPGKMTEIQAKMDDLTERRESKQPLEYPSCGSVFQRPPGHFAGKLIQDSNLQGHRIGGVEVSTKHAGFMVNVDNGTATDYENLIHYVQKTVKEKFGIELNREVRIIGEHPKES
In short: (§1)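 Enzyme (20 nM) preincubated 20 min with inhibitor, then substrates added to final 50 µM EP-UNAG and 100 µM NADPH. Activity followed spectrophotometrically. At least six inhibitor concentrations between 1.5 and 50 µM per compound. IC50 from sigmoid Hill curve fit (0–100).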

[2] = target: UDP-N-acetylglucosamine 1-carboxyvinyltransferase (Escherichia coli K-12, UniProt P0A749); assay: Inhibitory concentration against MurA enzyme in Escherichia coli
UDP-N-acetylglucosamine 1-carboxyvinyltransferase, sequence (P0A749 whole entry): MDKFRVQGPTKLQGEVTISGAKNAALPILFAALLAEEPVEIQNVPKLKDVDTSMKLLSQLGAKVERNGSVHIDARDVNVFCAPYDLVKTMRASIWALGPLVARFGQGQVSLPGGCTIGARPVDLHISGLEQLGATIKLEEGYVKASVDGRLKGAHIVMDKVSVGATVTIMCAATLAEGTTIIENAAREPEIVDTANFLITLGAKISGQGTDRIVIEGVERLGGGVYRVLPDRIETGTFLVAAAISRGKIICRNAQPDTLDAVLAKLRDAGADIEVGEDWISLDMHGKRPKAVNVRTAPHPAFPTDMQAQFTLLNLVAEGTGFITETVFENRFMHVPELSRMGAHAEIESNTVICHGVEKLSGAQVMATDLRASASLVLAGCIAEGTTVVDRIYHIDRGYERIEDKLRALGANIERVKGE
In short: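 Enzyme preincubated with inhibitor 10 min at 37 °C before substrates were added. Reaction ran 30 min at 37 °C and was stopped with malachite green reagent (0.03% malachite green, 1.4% ammonium molybdate, 1.3 N HCl) for phosphate read-out.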

[3] = target: T2, UDP-N-acetylenolpyruvoylglucosamine reductase (Escherichia coli K-12, UniProt P08373); assay: Inhibitory concentration against MurB enzyme in Escherichia coli; in short: as §1
T2 sequence (P08373 whole entry): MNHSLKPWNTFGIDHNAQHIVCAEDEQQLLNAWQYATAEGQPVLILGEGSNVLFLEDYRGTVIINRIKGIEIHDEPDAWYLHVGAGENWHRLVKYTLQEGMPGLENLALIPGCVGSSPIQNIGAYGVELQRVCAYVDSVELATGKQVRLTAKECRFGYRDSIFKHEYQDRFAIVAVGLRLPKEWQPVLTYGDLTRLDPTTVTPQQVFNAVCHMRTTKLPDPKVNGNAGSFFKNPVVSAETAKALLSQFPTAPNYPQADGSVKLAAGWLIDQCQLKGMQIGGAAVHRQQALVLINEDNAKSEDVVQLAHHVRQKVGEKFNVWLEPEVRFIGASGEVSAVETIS

[4] = Minimum inhibitory concentration against cell wall biosynthesis of methicillin-susceptible Coagulase negative staphylococcus GC 646 (MSCNS); format: functional
In short: (§2)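 Broth microdilution per NCCLS M7-A3. Mueller–Hinton broth for staphylococci and enterococci, 2-fold serial dilutions of agent. Final inoculum 1–5 × 10^5 CFU/mL.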

[5] = tested on: Streptococcus pneumoniae; assay: Minimum inhibitory concentration against cell wall biosynthesis of penicillin resistant Streptococcus pneumoniae GC 1894 (PRSP) in the presence of 4% bovine serum albumin; format: functional
[6] = tested on: Escherichia coli; assay: Minimum inhibitory concentration against cell wall biosynthesis of Escherichia coli GC 4559; format: functional; in short: as §2
[7] = tested on: Escherichia coli; assay: Minimum inhibitory concentration against cell wall biosynthesis of Escherichia coli GC 4560; format: functional
[8] = tested on: Staphylococcus aureus; assay: Minimum inhibitory concentration against cell wall biosynthesis of methicillin resistant Staphylococcus aureus GC 1131; format: functional
In short: (§3)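 Broth microdilution per NCCLS M7-A3 in Mueller–Hinton broth, aerobic. Agents tested as 2-fold serial dilutions, with a final inoculum of 1–5 × 10^5 CFU/mL. Plates incubated 18–22 h at 35 °C in ambient air. MIC read as the endpoint.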

[9] = tested on: Enterococcus faecalis; assay: Minimum inhibitory concentration against cell wall biosynthesis of vancomycin susceptible (ATCC) Enterococcus faecalis GC 4555; format: functional; in short: as §2
[10] = tested on: Staphylococcus aureus; assay: Minimum inhibitory concentration against cell wall biosynthesis of methicillin susceptible Staphylococcus aureus GC 4543; format: functional; in short: as §3
[11] = tested on: Streptococcus pneumoniae; assay: Minimum inhibitory concentration against cell wall biosynthesis of penicillin resistant Streptococcus pneumoniae GC 1894 (PRSP); format: functional
In short: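 Broth microdilution per NCCLS M7-A3, using Mueller–Hinton broth supplemented with 5% sheep blood. Agents tested as 2-fold serial dilutions, with a final inoculum of 1–5 × 10^5 CFU/mL.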

[12] = tested on: Enterococcus faecalis; assay: Minimum inhibitory concentration against cell wall biosynthesis of vancomycin resistant Enterococcus faecalis GC 2242 (VRE); format: functional; in short: as §3
[13] = tested on: Escherichia coli; assay: Minimal inhibitory concentration against Escherichia coli GC 4560 was determined; format: functional; in short: as §2
[14] = tested on: Enterococcus faecalis; assay: Minimal inhibitory concentration against vancomycin susceptible Enterococcus faecalis was determined; Range = 25-50 uM; format: functional; in short: as §3
[15] = tested on: Enterococcus faecalis; assay: Minimal inhibitory concentration against vancomycin resistant Enterococcus faecalis was determined; Range = 25-50 uM; format: functional; in short: as §3
[16] = tested on: Staphylococcus aureus; assay: Minimal inhibitory concentration against methicillin resistant Staphylococcus aureus was determined; Range = 25-50 uM; format: functional; in short: as §3
[17] = tested on: Staphylococcus aureus; assay: Minimal inhibitory concentration against methicillin susceptible Staphylococcus aureus was determined; Range = 25-50 uM; format: functional; in short: as §3

SMILES | IC50 [1] [µM] | IC50 [2] [µM] | IC50 [3] [µM] | MIC [4] [µM] | MIC [5] [µM] | MIC [6] [µM] | MIC [7] [µM] | MIC [8] [µM] | MIC [9] [µM] | MIC [10] [µM] | MIC [11] [µM] | MIC [12] [µM] | MIC [13] [µM] | MIC [14] [µM] | MIC [15] [µM] | MIC [16] [µM] | MIC [17] [µM]
O=C1N(c2ccc(Cl)cc2)N(c2ccc(Cl)cc2)C(=O)C1(CCCCCCc1ccccc1)CCCCCCc1ccccc1 | 8.2 | 9.9 | 7.2 | > 200 | > 200 | > 200 | > 200 | > 200 | > 200 | 200 (≈ 128 µg/mL) | 100 (≈ 64.2 µg/mL) | 200 (≈ 128 µg/mL) | – | – | – | – | –
O=C1C(Cc2ccc(Cl)cc2Cl)C(=O)N(c2ccc(Cl)cc2)N1c1ccc(Cl)cc1 | 29 | > 50 | 11 | 50 (≈ 24 µg/mL) | > 200 | > 200 | 100 (≈ 48 µg/mL) | 50 (≈ 24 µg/mL) | 100 (≈ 48 µg/mL) | 50 (≈ 24 µg/mL) | 12.5 (≈ 6 µg/mL) | 50 (≈ 24 µg/mL) | – | – | – | – | –
O=C(CC1C(=O)N(c2ccc(Cl)cc2)N(c2ccc(Cl)cc2)C1=O)c1ccc(F)cc1 | 5.2 | 8.4 | 5.4 | > 200 | > 200 | > 200 | 200 (≈ 91.5 µg/mL) | 25 (≈ 11.4 µg/mL) | 50 (≈ 22.9 µg/mL) | 25 (≈ 11.4 µg/mL) | 25 (≈ 11.4 µg/mL) | 50 (≈ 22.9 µg/mL) | – | – | – | – | –
O=C(CCC1C(=O)N(c2ccc(Cl)cc2)N(c2ccc(Cl)cc2)C1=O)c1ccc(F)cc1 | 18 | 46.9 | 13 | 200 (≈ 94.3 µg/mL) | > 200 | > 200 | 200 (≈ 94.3 µg/mL) | 100 (≈ 47.1 µg/mL) | 100 (≈ 47.1 µg/mL) | 100 (≈ 47.1 µg/mL) | 50 (≈ 23.6 µg/mL) | 100 (≈ 47.1 µg/mL) | – | – | – | – | –
N#Cc1ccccc1-c1ccc(CC2C(=O)N(c3ccc(Cl)cc3)N(c3ccc(Cl)cc3)C2=O)cc1 | 12 | > 50 | 11 | 6.25 (≈ 3.2 µg/mL) | – | > 200 | 25 (≈ 12.8 µg/mL) | – | 25 (≈ 12.8 µg/mL) | 6.25 (≈ 3.2 µg/mL) | – | – | 25 (≈ 12.8 µg/mL) | – | – | – | –
O=C1C(CCOCc2ccccc2)C(=O)N(c2ccc(Cl)cc2)N1c1ccc(Cl)cc1 | 11 | 33.4 | 11 | 200 (≈ 91.1 µg/mL) | > 200 | > 200 | 200 (≈ 91.1 µg/mL) | 100 (≈ 45.5 µg/mL) | 200 (≈ 91.1 µg/mL) | 200 (≈ 91.1 µg/mL) | 25 (≈ 11.4 µg/mL) | 100 (≈ 45.5 µg/mL) | – | – | – | – | –
O=C(CC1(CC(=O)c2ccc(F)cc2F)C(=O)N(c2ccc(Cl)cc2)N(c2ccc(Cl)cc2)C1=O)c1ccc(F)cc1F | 5.2 | 9.6 | 5.8 | 25 (≈ 15.7 µg/mL) | > 200 | > 200 | 100 (≈ 62.9 µg/mL) | 12.5 (≈ 7.87 µg/mL) | 12.5 (≈ 7.87 µg/mL) | 12.5 (≈ 7.87 µg/mL) | 3.12 (≈ 1.96 µg/mL) | 12.5 (≈ 7.87 µg/mL) | – | – | – | – | –
CCN(CCC1C(=O)N(c2ccc(Cl)cc2)N(c2ccc(Cl)cc2)C1=O)Cc1ccccc1 | > 50 | > 50 | > 50 | > 200 | > 200 | > 200 | > 200 | 200 (≈ 96.5 µg/mL) | > 200 | > 200 | 100 (≈ 48.2 µg/mL) | 200 (≈ 96.5 µg/mL) | – | – | – | – | –
O=C(CCCC1C(=O)N(c2ccc(Cl)cc2)N(c2ccc(Cl)cc2)C1=O)c1ccc(F)cc1 | 11 | 32.4 | 10 | 100 (≈ 48.5 µg/mL) | > 200 | > 200 | 200 (≈ 97.1 µg/mL) | 50 (≈ 24.3 µg/mL) | 50 (≈ 24.3 µg/mL) | 50 (≈ 24.3 µg/mL) | 12.5 (≈ 6.07 µg/mL) | 50 (≈ 24.3 µg/mL) | – | – | – | – | –
O=C1N(c2ccc(Cl)cc2)N(c2ccc(Cl)cc2)C(=O)C1(CCOCc1ccccc1)CCOCc1ccccc1 | 7.5 | 20.1 | 7.2 | 200 (≈ 118 µg/mL) | > 200 | > 200 | 200 (≈ 118 µg/mL) | 100 (≈ 59 µg/mL) | 25 (≈ 14.7 µg/mL) | 100 (≈ 59 µg/mL) | 12.5 (≈ 7.37 µg/mL) | 50 (≈ 29.5 µg/mL) | – | – | – | – | –
O=C1C(CCCCCc2ccccc2)C(=O)N(c2ccc(Cl)cc2)N1c1ccc(Cl)cc1 | 32 | 42.3 | 10 | > 200 | > 200 | > 200 | > 200 | 200 (≈ 93.5 µg/mL) | 100 (≈ 46.7 µg/mL) | 100 (≈ 46.7 µg/mL) | 25 (≈ 11.7 µg/mL) | 200 (≈ 93.5 µg/mL) | – | – | – | – | –
O=C1C(CCCCCCc2ccccc2)C(=O)N(c2ccc(Cl)cc2)N1c1ccc(Cl)cc1 | 12 | 34.9 | 8.9 | 100 (≈ 48.1 µg/mL) | > 200 | > 200 | 200 (≈ 96.3 µg/mL) | 25 (≈ 12 µg/mL) | 50 (≈ 24.1 µg/mL) | 25 (≈ 12 µg/mL) | 6.25 (≈ 3.01 µg/mL) | 50 (≈ 24.1 µg/mL) | – | 50 (≈ 24.1 µg/mL) | 50 (≈ 24.1 µg/mL) | 50 (≈ 24.1 µg/mL) | 50 (≈ 24.1 µg/mL)

Source: ChEMBL document CHEMBL1145247, “4-Alkyl and 4,4'-dialkyl 1,2-bis(4-chlorophenyl)pyrazolidine-3,5-dione derivatives as new inhibitors of bacterial cell wall biosynthesis” (Bioorg Med Chem Lett, 2005)
